The structures appear in SMILES notation. Activity calls are given as the source filed them.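 How the source made its calls, unless noted: active means potentiation averaged over duplicate wells exceeding buffer-only control mean by more than 3 SD; inactive means the rest.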

Potassium voltage-gated channel subfamily KQT member 1 (Homo sapiens), sequence (P51787 whole entry, looked up): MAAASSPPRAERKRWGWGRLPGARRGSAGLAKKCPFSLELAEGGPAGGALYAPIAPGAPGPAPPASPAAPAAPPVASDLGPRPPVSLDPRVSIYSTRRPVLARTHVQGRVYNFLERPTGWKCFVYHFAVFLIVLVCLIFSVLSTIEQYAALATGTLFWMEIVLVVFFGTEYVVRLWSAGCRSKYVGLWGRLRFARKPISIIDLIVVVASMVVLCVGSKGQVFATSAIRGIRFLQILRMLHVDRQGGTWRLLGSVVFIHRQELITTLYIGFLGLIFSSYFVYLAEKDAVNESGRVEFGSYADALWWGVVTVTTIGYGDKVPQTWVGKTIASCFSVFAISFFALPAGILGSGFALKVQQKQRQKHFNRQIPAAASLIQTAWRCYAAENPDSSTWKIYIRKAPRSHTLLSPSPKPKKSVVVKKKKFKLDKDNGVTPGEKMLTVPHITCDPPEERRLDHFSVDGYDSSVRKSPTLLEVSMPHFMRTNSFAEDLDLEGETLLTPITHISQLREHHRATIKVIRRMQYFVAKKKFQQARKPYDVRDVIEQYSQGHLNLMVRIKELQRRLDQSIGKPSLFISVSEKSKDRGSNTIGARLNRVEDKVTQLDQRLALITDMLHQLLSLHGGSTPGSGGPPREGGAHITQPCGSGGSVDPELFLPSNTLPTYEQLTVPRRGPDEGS

Tested on in the first test: not listed separately
Nature of the test: nonspecific flux increase, KCNQ1-free cells – parental CHO cells, counter-screen for KCNQ1 potentiator project (AID 493006;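 active means duplicate-averaged activation above buffer control mean plus 5 SD of those controls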). To be noted: parental CHO-K1 cells, FluxOR thallium flux, at 10 µM; stronger effect = higher value. An outline of the steps: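 Test system: parental CHO-K1 cells, FluxOR dye-loaded / Probe or stimulus: potassium plus thallium depolarizing stimulus, 5x stock 12.5 mM K2SO4, Tl2SO4 / Timing: overnight 37 °C plating, 90 min dye, 20 min dark compound / Measured by: kinetic thallium-flux fluorescence / Read-out: max-minus-min fluorescence over baseline, percent of buffer-to-R-L3 span / Benchmarks: buffer and R-L3 controls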
On the technique in general: The purpose of a counterscreen is to sort out artefacts and off-target activity.
On to `Cc1ccccc1OC(=O)n1c(=S)oc2cc(Cl)ccc21`, for which the activation was 152% (active).
In the case of `N#C/C=C1/NC(=O)c2ccccc2S1`, the activation was 138% (active).
In the case of `O=C(NC(=S)N(CC1CCC1)CC1CCCO1)c1cccc([N+](=O)[O-])c1` (configuration not stated), the activation is 224% (active).
In the case of `CSC(C(=O)c1cc2ccccc2o1)c1ccccc1` (configuration not stated), the outcome was inactive.
Take `O=C(NNC(=S)NC(=O)c1ccco1)c1ccc(F)cc1`: the activation was 198% (active).
In the case of `COc1cccc(-c2c(NC(=O)c3ccco3)n(-c3ccc(C)cc3)nc(C)c2=O)c1`, the result was inactive.
As for `Clc1ccc(C(c2ccccc2)N2CCNCC2)cc1` (configuration not stated), the result was inactive.
Same read-out and setting: in the case of `CN(c1ccccc1)S(=O)(=O)c1ccc(NC(=O)c2nc(S(C)(=O)=O)ncc2Cl)cc1` it was “inactive”; in that of `Cc1ccc2nc(SCC(=O)N3CCN(C(=O)c4ccco4)CC3)[nH]c2c1`, “inactive”.
With `CC(C)(C)NC(=O)C(=O)NNC(=O)c1ccc(C(C)(C)C)cc1`, the activation is 341% (active).
Regarding `CCCCCNC(=O)Cn1c(=O)c2c(ncn2CC(C)C)n(Cc2ccccc2)c1=O`, the result was inactive.
For `N#C/C(=C\c1ccc(-c2ccccc2[N+](=O)[O-])o1)C(=O)Nc1nc(-c2cccs2)cs1`, the activation is 208% (active).
As for `CC1=C(C)/C(=N\OS(=O)(=O)c2ccccc2)C=CC1=O`, the outcome was inactive.
In the case of `Cc1nnc(C)n1/N=C/c1cc(Br)cc(Br)c1O`, the activation was 145% (active).
Take `OC(CON=C1c2ccccc2-c2ccccc21)CN1CCNCC1` (configuration not stated): the result was inactive.
Same read-out and setting: in the case of `CC(NC(=O)CS(=O)(=O)c1ccccc1)c1ccccc1` (configuration not stated) it was “inactive”; in that of `Fc1ccccc1Nc1nc(Cl)nc(Cl)n1`, “inactive”.
For `O=C1OCCC1Sc1nc2ccccc2c(=O)n1Cc1ccc(F)cc1` (configuration not stated), the activation was 158% (active).
Take `S=c1[nH]nc(-c2ccc(Cl)cc2)n1/N=C/C=C/c1ccco1`: the activation was 159% (active).
Still for that read-out and setting: in the case of `CC(=O)N1CCN=C1SCc1ccc(F)cc1` it was 355% (active).
Take `CCCCCCCN1N=C(C)C(C(=O)c2ccccc2)C1=O` (configuration not stated): the result was inactive.
With `O=C(O)CCSc1ncnc2sc(-c3ccccc3)cc12`, the activation was 180% (active).

The next test has as its target Potassium voltage-gated channel subfamily KQT member 1 (Homo sapiens) (UniProt P51787). Kind of test: enhancement of KCNQ1 channel thallium flux – FluxOR thallium flux, CHO cells, duplicates, confirmation (AID 493007).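 On outcome: cells depolarized by a potassium plus thallium sulfate stimulus after compound.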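 On potentiation: 0% = buffer-only wells and 100% = R-L3 activator control.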 Conditions: KCNQ1 cell line, FluxOR thallium flux fluorescence, at 10 µM; stronger effect = higher value, % of reference activator effect, buffer zero. An outline of the steps: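 Assay system: CHO cells carrying KCNQ1 | Controls: Buffer and R-L3 controls | Schedule: FluxOR dye loading 90 min, compound exposure 20 min, room temperature | Read-out: Baseline-normalized fluorescence change, percent of buffer-to-R-L3 range | Replicates: Each compound tested in duplicate | Technique: Kinetic thallium influx fluorescence with FluxOR dye, 10 s baseline, 110 s post-stimulus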
As to `S=c1nc(C2CCCCC2)n(-c2ccccc2)[nH]1`, the potentiation was 117% (active).
For the compound `Cc1cccc(NC(=S)NC(=O)c2ccc(Br)o2)c1C`, the result was inactive.
`CC(C)CSC1=NSC2=NC(=O)/C(=C\c3cccs3)C(=N)N12`: the outcome was inactive.
The same measure, in the same setting: in the case of `Cc1ccc(C2=NOC(=O)/C2=C\C=C\c2ccccc2)cc1` it was “inactive”; in that of `O=C(Cn1c(C(F)(F)F)nc2ccccc21)N=Nc1c(O)[nH]c2ccc(Br)cc12`, “inactive”.
As for `Cc1ccccc1C(=O)c1c[nH]c(C(=O)N2CCN(c3ccccc3F)CC2)c1`, the outcome was inactive.
Take `COc1cccc(OCC(=O)NNC(=O)C(=O)Nc2cccc(C)c2)c1`: the potentiation is 74.5% (active).
For the compound `COC(=O)c1ccsc1NC(=O)CN1CCN(Cc2ccc3c(c2)OCO3)CC1`, the result was inactive.
Regarding `Cc1sc2nc(CN3CCOCC3)[nH]c(=S)c2c1C`, the potentiation was 69.5% (active).
Consider `COc1cccc(C(=O)COc2ccc(NC(=O)c3ccccc3)cc2)c1`, for which the result was inactive.
Consider `CCCC(=O)Nc1cc(Cl)ccc1N1CCN(C(=O)CC)CC1`, for which the outcome was inactive.
In the case of `CCOC(=O)CC1=NS(=O)(=O)c2ccccc2N1`, the outcome was inactive.
`O=C(CSc1ccc2ccccc2n1)Nc1ccc(N2CCOCC2)cc1`: the result was inactive.
`CCCn1c(SCN2C(=O)c3ccccc3C2=O)nc2cc(Cl)ccc2c1=O`: the potentiation is 39.5% (active).
Same read-out and setting: in the case of `CCC1(c2ccc(Cl)cc2)NC(=S)N(c2ccc(C)c(C)c2)N1` (configuration not stated) it was 188% (active); in that of `O=C(NC(=S)N1CCN(C/C=C/c2ccccc2)CC1)c1ccc(F)cc1`, 74% (active).
With `CCc1ccc(-c2c(C)sc(NC(C)=O)c2C(N)=O)cc1`, the result was inactive.
On to `CCOc1ccccc1NC(=O)C1CCCN(S(=O)(=O)c2ccccc2)C1` (configuration not stated), for which the result was inactive.
As to `Cc1ccccc1OC(=O)n1c(=S)oc2cc(Cl)ccc21`, the result was inactive.
With `N#C/C=C1/NC(=O)c2ccccc2S1`, the potentiation was 22.5% (active).
For the compound `O=C(NC(=S)N(CC1CCC1)CC1CCCO1)c1cccc([N+](=O)[O-])c1` (configuration not stated), the potentiation was 74.5% (active).
Regarding `CSC(C(=O)c1cc2ccccc2o1)c1ccccc1` (configuration not stated), the result was inactive.
As to `O=C(NNC(=S)NC(=O)c1ccco1)c1ccc(F)cc1`, the potentiation is 69% (active).
Turning to `COc1cccc(-c2c(NC(=O)c3ccco3)n(-c3ccc(C)cc3)nc(C)c2=O)c1`, the result was inactive.
On the same count and under the same terms, in the case of `Clc1ccc(C(c2ccccc2)N2CCNCC2)cc1` (configuration not stated) it was “inactive”; in that of `CN(c1ccccc1)S(=O)(=O)c1ccc(NC(=O)c2nc(S(C)(=O)=O)ncc2Cl)cc1`, “inactive”; in that of `Cc1ccc2nc(SCC(=O)N3CCN(C(=O)c4ccco4)CC3)[nH]c2c1`, “inactive”.
`CC(C)(C)NC(=O)C(=O)NNC(=O)c1ccc(C(C)(C)C)cc1`: the potentiation was 112% (active).
On to `CCCCCNC(=O)Cn1c(=O)c2c(ncn2CC(C)C)n(Cc2ccccc2)c1=O`, for which the outcome was inactive.
`N#C/C(=C\c1ccc(-c2ccccc2[N+](=O)[O-])o1)C(=O)Nc1nc(-c2cccs2)cs1`: the potentiation was 56% (active).
With `CC1=C(C)/C(=N\OS(=O)(=O)c2ccccc2)C=CC1=O`, the outcome was inactive.
Turning to `Cc1nnc(C)n1/N=C/c1cc(Br)cc(Br)c1O`, the outcome was inactive.
For the compound `OC(CON=C1c2ccccc2-c2ccccc21)CN1CCNCC1` (configuration not stated), the outcome was inactive.
Consider `CC(NC(=O)CS(=O)(=O)c1ccccc1)c1ccccc1` (configuration not stated), for which the outcome was inactive.
On the same count and under the same terms, in the case of `Fc1ccccc1Nc1nc(Cl)nc(Cl)n1` it was “inactive”.
Take `O=C1OCCC1Sc1nc2ccccc2c(=O)n1Cc1ccc(F)cc1` (configuration not stated): the potentiation is 44% (active).
The same measure, in the same setting: in the case of `S=c1[nH]nc(-c2ccc(Cl)cc2)n1/N=C/C=C/c1ccco1` it was 32% (active).
With `CC(=O)N1CCN=C1SCc1ccc(F)cc1`, the potentiation is 120% (active).
Regarding `CCCCCCCN1N=C(C)C(C(=O)c2ccccc2)C1=O` (configuration not stated), the outcome was inactive.
For the compound `O=C(O)CCSc1ncnc2sc(-c3ccccc3)cc12`, the potentiation is 89.5% (active).
